Assay results reported in the M2OR odorant receptor database.
Where a chain is given by its changes, count along the chain named.

How the values were obtained:
Settings in all cases: stereoisomer not certain
OR2G2 (Homo sapiens) = molecular target: T1, OR2G2 (Homo sapiens) (UniProt Q8NGZ5)
T1 sequence (whole entry): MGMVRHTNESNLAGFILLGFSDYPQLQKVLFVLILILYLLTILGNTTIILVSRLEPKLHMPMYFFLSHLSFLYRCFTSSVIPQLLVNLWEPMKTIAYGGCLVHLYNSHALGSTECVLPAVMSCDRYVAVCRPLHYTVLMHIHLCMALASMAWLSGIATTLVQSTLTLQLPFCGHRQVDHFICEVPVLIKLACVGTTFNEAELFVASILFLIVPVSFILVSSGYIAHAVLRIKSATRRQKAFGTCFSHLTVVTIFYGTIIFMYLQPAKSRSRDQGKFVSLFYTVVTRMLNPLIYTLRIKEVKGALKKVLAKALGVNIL
Summary of the method: (§1)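 Each receptor–molecule pair is labelled responsive or non-responsive (inactive) according to whether the original authors judged the measured signal statistically different from baseline. The data were taken from the main text and supplementary material of published papers and checked for typos and inconsistencies. Assay methods differed by source, with transient luciferase assays in mammalian cell lines being common.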

OR2F1 (Homo sapiens) = molecular target: T2, OR2F1 (Homo sapiens) (UniProt Q13607)
T2 sequence (whole entry): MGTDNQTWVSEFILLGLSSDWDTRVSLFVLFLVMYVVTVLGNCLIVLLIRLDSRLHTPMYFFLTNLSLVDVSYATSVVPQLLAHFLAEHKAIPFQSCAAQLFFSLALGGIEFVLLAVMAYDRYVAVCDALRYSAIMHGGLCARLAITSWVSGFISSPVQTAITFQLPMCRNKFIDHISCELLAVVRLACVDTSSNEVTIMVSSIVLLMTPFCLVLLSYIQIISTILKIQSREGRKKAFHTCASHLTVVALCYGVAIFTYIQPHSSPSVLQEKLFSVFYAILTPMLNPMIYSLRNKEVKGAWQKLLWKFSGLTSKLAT
Summary of the method: as §1

OR2F2 (Homo sapiens) = molecular target: T3, OR2F2 (Homo sapiens) (UniProt O95006)
T3 sequence (whole entry): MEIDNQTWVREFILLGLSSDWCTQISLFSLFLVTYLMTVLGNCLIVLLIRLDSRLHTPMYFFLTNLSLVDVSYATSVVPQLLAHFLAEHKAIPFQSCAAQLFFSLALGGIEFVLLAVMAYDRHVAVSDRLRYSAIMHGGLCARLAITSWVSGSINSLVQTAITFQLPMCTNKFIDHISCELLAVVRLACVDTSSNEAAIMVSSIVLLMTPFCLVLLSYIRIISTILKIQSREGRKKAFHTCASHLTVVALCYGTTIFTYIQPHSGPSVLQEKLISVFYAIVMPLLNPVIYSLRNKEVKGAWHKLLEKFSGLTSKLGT
Summary of the method: as §1

OR2G3 (Homo sapiens) = molecular target: T4, OR2G3 (Homo sapiens) (UniProt Q8NGZ4)
T4 sequence (whole entry): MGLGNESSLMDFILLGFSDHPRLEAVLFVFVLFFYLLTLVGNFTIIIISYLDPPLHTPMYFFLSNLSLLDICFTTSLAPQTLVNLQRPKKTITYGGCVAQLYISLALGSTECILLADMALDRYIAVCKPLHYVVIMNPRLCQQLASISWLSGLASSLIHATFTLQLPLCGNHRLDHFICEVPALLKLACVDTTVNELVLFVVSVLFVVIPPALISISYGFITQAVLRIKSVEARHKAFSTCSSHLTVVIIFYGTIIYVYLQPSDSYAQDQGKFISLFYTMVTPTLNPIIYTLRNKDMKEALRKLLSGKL
Summary of the method: as §1

OR2G6 (Homo sapiens) = molecular target: T5, OR2G6 (Homo sapiens) (UniProt Q5TZ20)
T5 sequence (whole entry): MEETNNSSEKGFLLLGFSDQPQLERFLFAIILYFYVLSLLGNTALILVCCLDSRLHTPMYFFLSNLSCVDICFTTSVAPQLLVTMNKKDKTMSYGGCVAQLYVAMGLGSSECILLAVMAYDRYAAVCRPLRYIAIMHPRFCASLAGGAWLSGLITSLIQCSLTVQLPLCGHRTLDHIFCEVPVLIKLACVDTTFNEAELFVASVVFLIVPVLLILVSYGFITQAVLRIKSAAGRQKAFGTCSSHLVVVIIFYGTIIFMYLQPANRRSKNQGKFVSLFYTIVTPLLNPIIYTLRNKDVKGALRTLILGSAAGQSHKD
Summary of the method: as §1

OR2H1 (Homo sapiens) = molecular target: T6, OR2H1 (Homo sapiens) (UniProt Q9GZK4)
T6 sequence (whole entry): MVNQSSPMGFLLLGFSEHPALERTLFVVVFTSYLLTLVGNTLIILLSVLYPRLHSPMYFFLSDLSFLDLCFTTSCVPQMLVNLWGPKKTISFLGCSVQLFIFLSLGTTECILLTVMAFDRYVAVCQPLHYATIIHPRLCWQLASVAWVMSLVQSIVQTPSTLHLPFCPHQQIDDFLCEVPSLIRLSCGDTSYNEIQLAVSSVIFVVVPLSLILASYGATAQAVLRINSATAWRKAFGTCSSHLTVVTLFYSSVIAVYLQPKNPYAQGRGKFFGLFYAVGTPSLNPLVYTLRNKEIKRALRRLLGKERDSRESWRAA
Summary of the method: as §1

OR2H2 (Homo sapiens) = molecular target: T7, OR2H2 (Homo sapiens) (UniProt O95918)
T7 sequence (whole entry): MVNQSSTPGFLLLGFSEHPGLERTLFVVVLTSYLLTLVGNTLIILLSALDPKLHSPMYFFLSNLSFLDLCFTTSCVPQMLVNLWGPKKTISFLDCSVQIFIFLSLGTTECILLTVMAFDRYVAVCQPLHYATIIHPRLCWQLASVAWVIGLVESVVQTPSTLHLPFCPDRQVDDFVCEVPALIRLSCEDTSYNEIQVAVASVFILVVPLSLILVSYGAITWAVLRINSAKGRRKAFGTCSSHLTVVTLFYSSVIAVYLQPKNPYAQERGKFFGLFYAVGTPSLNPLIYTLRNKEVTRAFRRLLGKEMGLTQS
Summary of the method: as §1

OR2J1 (Homo sapiens) = molecular target: T8, OR2J1 (Homo sapiens) (UniProt Q9GZK6)
T8 sequence (whole entry): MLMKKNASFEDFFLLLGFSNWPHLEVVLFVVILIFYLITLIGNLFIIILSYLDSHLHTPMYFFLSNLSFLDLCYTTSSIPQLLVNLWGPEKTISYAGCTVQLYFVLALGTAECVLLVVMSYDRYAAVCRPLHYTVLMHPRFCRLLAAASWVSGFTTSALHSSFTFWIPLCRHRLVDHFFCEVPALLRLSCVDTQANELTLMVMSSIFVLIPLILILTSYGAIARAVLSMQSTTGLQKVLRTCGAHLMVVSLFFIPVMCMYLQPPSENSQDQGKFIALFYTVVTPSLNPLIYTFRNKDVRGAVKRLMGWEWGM
Summary of the method: as §1

OR2J2 (Homo sapiens) = molecular target: T9, OR2J2 (Homo sapiens) (UniProt O76002)
T9 sequence (whole entry): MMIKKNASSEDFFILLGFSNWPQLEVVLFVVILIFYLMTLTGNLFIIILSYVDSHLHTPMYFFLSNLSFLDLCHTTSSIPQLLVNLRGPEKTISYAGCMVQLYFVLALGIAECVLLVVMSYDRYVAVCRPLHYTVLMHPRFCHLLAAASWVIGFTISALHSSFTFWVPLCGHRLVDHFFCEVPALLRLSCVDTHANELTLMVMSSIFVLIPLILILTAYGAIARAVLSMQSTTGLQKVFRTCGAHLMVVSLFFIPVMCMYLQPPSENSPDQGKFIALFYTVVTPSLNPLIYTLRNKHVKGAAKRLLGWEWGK
Summary of the method: as §1

OR2J3 (Homo sapiens) = molecular target: T10, OR2J3 (Homo sapiens) (UniProt O76001)
T10 sequence (whole entry): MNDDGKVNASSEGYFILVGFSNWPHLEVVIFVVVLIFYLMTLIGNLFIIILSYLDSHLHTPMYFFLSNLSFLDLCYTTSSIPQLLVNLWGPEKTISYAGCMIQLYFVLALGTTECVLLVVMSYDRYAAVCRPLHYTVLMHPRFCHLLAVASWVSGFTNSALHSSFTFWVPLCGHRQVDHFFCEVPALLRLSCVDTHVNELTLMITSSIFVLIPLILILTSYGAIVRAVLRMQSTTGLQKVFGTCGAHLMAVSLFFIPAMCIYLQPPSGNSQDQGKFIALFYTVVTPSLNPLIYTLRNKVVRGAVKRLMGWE
Summary of the method: as §1

OR2K2 (Homo sapiens) = molecular target: T11, OR2K2 (Homo sapiens) (UniProt Q8NGT1)
T11 sequence (whole entry): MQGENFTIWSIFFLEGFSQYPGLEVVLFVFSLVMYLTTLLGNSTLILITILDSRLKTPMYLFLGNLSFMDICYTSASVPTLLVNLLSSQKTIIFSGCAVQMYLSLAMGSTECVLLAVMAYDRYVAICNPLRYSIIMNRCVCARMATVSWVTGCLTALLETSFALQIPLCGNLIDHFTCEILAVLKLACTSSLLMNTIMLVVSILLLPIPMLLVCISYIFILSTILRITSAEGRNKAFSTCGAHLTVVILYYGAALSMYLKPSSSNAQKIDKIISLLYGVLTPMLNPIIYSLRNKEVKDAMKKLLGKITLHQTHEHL
Summary of the method: as §1

OR2G2 L167P R236G = system: T12, OR2G2 L167P R236G
T12 sequence (whole entry): T1 sequence (whole entry) with L167P, R236G
Summary of the method: as §1

OR2G3 I289V = system: T13, OR2G3 I289V
T13 sequence (whole entry): T4 sequence (whole entry) with I289V
Summary of the method: as §1

OR2H2 = system: T14, OR2H2
T14 sequence (whole entry): T7 sequence (whole entry) with L30F, A48V
Summary of the method: as §1

OR2J1 L14I V182A = system: T15, OR2J1 L14I V182A
T15 sequence (whole entry): T8 sequence (whole entry) with L14I, V182A
Summary of the method: as §1

OR2J2 = system: T16, OR2J2
T16 sequence (whole entry): T9 sequence (whole entry) with H74Y, A111T, A146V, A218T
Summary of the method: as §1

OR2J3 = system: T17, OR2J3
T17 sequence (whole entry): T10 sequence (whole entry) with V228I, I261M
Summary of the method: as §1

OR2F1 = system: OR2F1
OR2F1, sequence (as listed by the source): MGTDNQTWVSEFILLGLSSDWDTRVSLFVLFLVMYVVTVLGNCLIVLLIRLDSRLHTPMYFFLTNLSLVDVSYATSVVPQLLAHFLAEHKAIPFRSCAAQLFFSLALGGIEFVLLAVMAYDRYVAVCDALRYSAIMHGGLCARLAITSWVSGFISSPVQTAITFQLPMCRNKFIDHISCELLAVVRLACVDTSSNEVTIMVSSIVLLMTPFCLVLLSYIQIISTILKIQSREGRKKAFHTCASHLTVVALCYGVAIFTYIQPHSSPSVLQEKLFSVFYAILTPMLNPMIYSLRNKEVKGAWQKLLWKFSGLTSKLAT
Summary of the method: as §1

OR2J1 [1] = system: OR2J1
Summary of the method: as §1
Target sequence in this assay (as listed by the source): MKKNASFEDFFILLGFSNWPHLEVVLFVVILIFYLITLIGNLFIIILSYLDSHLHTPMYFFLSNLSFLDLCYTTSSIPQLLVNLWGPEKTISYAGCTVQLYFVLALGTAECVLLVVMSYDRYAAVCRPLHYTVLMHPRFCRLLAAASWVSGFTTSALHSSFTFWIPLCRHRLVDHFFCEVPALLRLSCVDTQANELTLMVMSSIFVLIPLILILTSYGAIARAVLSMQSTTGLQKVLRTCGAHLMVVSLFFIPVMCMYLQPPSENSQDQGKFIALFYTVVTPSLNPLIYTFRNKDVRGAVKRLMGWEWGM

OR2J1 [2] = system: OR2J1; remark: listed apart in the source
Summary of the method: as §1

Measured: odorant receptor agonist call

CC(CC=O)c1ccc(C(C)(C)C)cc1 (stereo not drawn)
inactive: OR2G2 (Homo sapiens)

CCc1ccc(CC(C)(C)C=O)cc1
inactive: OR2G2 (Homo sapiens)

OCc1ccccc1
inactive: OR2G2 (Homo sapiens)

CC(=O)c1c(C)c([N+](=O)[O-])c(C(C)(C)C)c([N+](=O)[O-])c1C
inactive: OR2F1 (Homo sapiens) | OR2F2 (Homo sapiens) | OR2G2 (Homo sapiens) | OR2G3 (Homo sapiens) | OR2G6 (Homo sapiens) | OR2H1 (Homo sapiens) | OR2H2 (Homo sapiens) | OR2J1 (Homo sapiens) | OR2J2 (Homo sapiens) | OR2J3 (Homo sapiens) | OR2K2 (Homo sapiens)

CCCCCC(S)C(C)CO (stereo not drawn)
inactive: OR2F1 (Homo sapiens) | OR2F2 (Homo sapiens) | OR2G2 (Homo sapiens) | OR2G3 (Homo sapiens) | OR2G6 (Homo sapiens) | OR2H1 (Homo sapiens) | OR2H2 (Homo sapiens) | OR2J1 (Homo sapiens) | OR2J2 (Homo sapiens) | OR2J3 (Homo sapiens) | OR2K2 (Homo sapiens)

CCCC(C)C(=O)OCC (stereo not drawn)
inactive: OR2G2 (Homo sapiens)

Cc1occc(=O)c1OC(=O)C(C)C
active: OR2G2 (Homo sapiens)

CC1=NC(C)C(C)S1 (stereo not drawn)
not listed: OR2J2 (Homo sapiens) | OR2F1 | OR2J1 [1] | OR2J1 [2]
inactive: all other assays above

CC(C)(C)C1CCCCC1OCCCCO (stereo not drawn)
inactive: OR2G2 (Homo sapiens)

CCCCCCC=CCCC=O
not listed: OR2J2 | OR2F1 | OR2J1 [1] | OR2J1 [2]
inactive: all other assays above

CCC1OC(=O)C(O)=C1C (stereo not drawn)
not listed: OR2J2 (Homo sapiens) | OR2F1 | OR2J1 [1] | OR2J1 [2]
inactive: all other assays above

CC=CC(=O)C1C(C)=CCCC1(C)C (stereo not drawn)
active: OR2G2 (Homo sapiens)

CC1=C(O)C(=O)C(C)O1 (stereo not drawn)
not listed: OR2J2 (Homo sapiens) | OR2F1 | OR2J1 [1] | OR2J1 [2]
inactive: all other assays above

CCCCCCCCC(OC(C)=O)OC(C)=O
inactive: OR2G2 (Homo sapiens)

CCCCC(S)C(C)CO (stereo not drawn)
inactive: OR2F1 (Homo sapiens) | OR2F2 (Homo sapiens) | OR2G2 (Homo sapiens) | OR2G3 (Homo sapiens) | OR2G6 (Homo sapiens) | OR2H1 (Homo sapiens) | OR2H2 (Homo sapiens) | OR2J1 (Homo sapiens) | OR2J2 (Homo sapiens) | OR2J3 (Homo sapiens) | OR2K2 (Homo sapiens)

CCCCCC(=O)C(C)C(C)=O (stereo not drawn)
inactive: OR2F1 (Homo sapiens) | OR2F2 (Homo sapiens) | OR2G2 (Homo sapiens) | OR2G3 (Homo sapiens) | OR2G6 (Homo sapiens) | OR2H1 (Homo sapiens) | OR2H2 (Homo sapiens) | OR2J1 (Homo sapiens) | OR2J2 (Homo sapiens) | OR2J3 (Homo sapiens) | OR2K2 (Homo sapiens)

O=C([O-])C[SH2+]
inactive: OR2F1

CCC(=O)C=CC1C(C)=CCCC1(C)C (stereo not drawn)
inactive: OR2G2 (Homo sapiens)

C=CC(C)(O)CCC=C(C)CCC=C(C)C (stereo not drawn)
inactive: OR2G2 (Homo sapiens)

CC(CO)CS (stereo not drawn)
inactive: OR2F1 (Homo sapiens) | OR2F2 (Homo sapiens) | OR2G2 (Homo sapiens) | OR2G3 (Homo sapiens) | OR2G6 (Homo sapiens) | OR2H1 (Homo sapiens) | OR2H2 (Homo sapiens) | OR2J1 (Homo sapiens) | OR2J2 (Homo sapiens) | OR2J3 (Homo sapiens) | OR2K2 (Homo sapiens)

CCCC(C)=CC(=O)O
inactive: OR2J1 [1] | OR2J1 [2]

O=c1ccc2ccccc2o1
inactive: OR2J1 [2]
